# Compound activity from PubChem BioAssay.
# Shown are actives, neighbours in structure and some others; about 3.4% of the full set was active somewhere.
# AHR activator – activates the human aryl hydrocarbon receptor | P35869 | AHR-responsive luciferase reporter cells, luminescence | activation, % at 5 µM | 320,000 tested, 2.5% active; in the data active = activation above about 47%;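 also: 0% = vehicle wells and 100% = reference agonist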
# APOBEC3G inh – APOBEC3G (human) deaminase inhibition. Q9HC16. recombinant A3G, ssDNA deamination FAM/TAMRA fluorescence. inhibition, % at 20 µM. 330,000 tested, 0.28% active. AID 493012;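 active = inhibition of at least 40% at 20 µM, with no more than 30% in the related APOBEC3A deaminase screen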;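 also: plate controls were DMSO wells with A3G for no effect and wells lacking A3G enzyme for full effect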
# UCH37 inh – inhibitors of human deubiquitinating enzyme UCH37. inhibition, % (test concentration not listed). 330,000 tested, 0.33% active. purified proteasome/UCH37, Ub-AMC cleavage fluorescence;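 active = mean inhibition over replicate wells above about 20%, limit read from the data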;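 also: 0% = compound-free wells with enzyme and 100% = wells lacking proteasome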
#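 assay system = human UCH37 enzyme supplied as purified proteasome complex | amount = proteasome at 0.15 nM in the dispensed enzyme solution | schedule = 30 min compound-proteasome preincubation then 25 min substrate reaction, room temperature | measured by = fluorescence, ex 355 nm, em 460 nm | benchmarks = no-proteasome wells (full inhibition) and compound-free wells (no inhibition)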
# PolyA inhibitor – blocks polyadenylation in yeast reporter cells; S. cerevisiae SKY197-pL101 polyadenylation reporter, beta-gal luminescence; efflux-impaired pdr1/pdr3 knockout yeast; score 100 = 6 SD above DMSO; 300,000 tested, 0.02% active; activity score, % at 12 µM;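 active = lowest replicate activity score at least 50, where 100 means six control SD above control mean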;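 also: yeast exposed to compound for 9 h at 30 °C; higher score means more reporter readthrough which indicates perturbed polyadenylation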
# APOBEC3A inh – human APOBEC3A DNA deaminase inhibition. P31941. recombinant A3A, FAM/TAMRA ssDNA deamination fluorescence. 330,000 tested, 0.41% active. AID 493011. inhibition, % at 20 µM;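 active = at least 40% inhibition at 20 µM here, with at most 30% in a related deaminase screen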;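 also: plate controls were A3A with DMSO for no effect and wells lacking A3A enzyme for full effect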
# Arrestin-AP2 inh – blocks beta-arrestin peptide binding to AP2 adaptin. 340,000 tested, 0.31% active. inhibition, % at 10 µM. AID 504490. FITC-arrestin peptide / GST-AP2 beads, flow cytometry; AP2 beta2 appendage carries R879A mutation;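 active = inhibition above a set limit, near 3 SD of compounds lacking own fluorescence, cut at about 54% in these data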;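 also: plate controls were DMSO wells for no effect and 5 µM unlabelled arrestin peptide for full effect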
#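 System: GST-AP2 R879A bound to glutathione beads, E. coli-expressed. Also added: 50 nM FITC-arrestin peptide. Schedule: compound with beads 12 min RT, then probe 1 h RT. Signal: bead flow cytometry, FITC channel. Read-out basis: percent response.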
# The depositor's hits bear a star; x = not tested or not shown.
SMILES,AHR activator,APOBEC3G inh,UCH37 inh,PolyA inhibitor,APOBEC3A inh,Arrestin-AP2 inh
CSc1ccccc1NC(=O)CON=C(C)c1cc2ccccc2o1,x,x,-1,x,x,x
CCN(CC)S(=O)(=O)c1cccc(C(=O)NN=Cc2ccc(OC)c(O)c2)c1,x,x,11,x,x,x
Cc1cc(C=NNC(=O)C(O)(c2ccccc2)c2ccccc2)c(C)n1-c1ccc(C(=O)O)cc1,x,x,-3,x,x,x
CCCc1cc(=O)[nH]c(SCC(N)=O)n1,3,-7,1,x,-3,14
CC(=O)Nc1ccc(S(=O)(=O)N(C)CC(=O)NN=Cc2ccc(C(=O)O)cc2)cc1,x,x,2,x,x,x
O=C(NN=Cc1cccc(C(F)(F)F)c1)c1cc2c(s1)-c1ccccc1CC2,x,x,-210,x,x,x
CCc1nc(SCC(=O)c2ccc(Cl)s2)c2oc3ccccc3c2n1,60*,-7,1,-9,-3,25
Nc1nc(NCC2CCCO2)nc(Nc2ccc(Cl)cc2)c1[N+](=O)[O-] (configuration not stated),68*,0,5,-12,-1,6
COc1cccc(OC)c1C(=O)Nc1nc2cc3c(cc2s1)OCO3,54*,-4,-64,-9,-3,1
Cc1nnc2sc(-c3ccc(NC(=O)CSc4ccc(Cl)cc4)cc3)nn12,2,-3,-8,-3,1,0
COc1ccccc1C(=O)NCC(=O)NN=Cc1cn[nH]c1-c1ccccc1,x,x,7,x,x,x
O=C(O)c1ccc(C=NNC(=O)c2ccc(F)cc2)cc1,x,x,5,x,x,x
Nc1nonc1-n1nnc(C(=O)NN=Cc2ccc(O)cc2)c1CN1CCCCCC1,x,x,8,x,x,x
CC(NC(=O)COc1ccc(C=NNC(=O)CO)cc1)c1ccccc1 (configuration not stated),x,x,-2,x,x,x
O=C(/C=C/c1cc(Br)ccc1F)Nc1cccnc1,20,4,4,-6,4,-4
COc1ccc([C@H]2CC(=O)C=C(c3ccc(Br)c4ccccc34)C2)cc1,10,-7,2,x,-1,2
CCN(c1ccccc1)S(=O)(=O)c1ccc(Cl)c(NC(=O)COC(=O)c2cc(O)c3ccccc3c2O)c1,123*,15,x,7,1,x
C=CCc1c(C)nc2cc(-c3ccc(C)cc3)[nH]n2c1=O,50*,1,-4,-7,-2,22
COc1ccc(-c2csc(NC(CO)c3nc4ccccc4n3CCCO)n2)cc1 (configuration not stated),55*,-10,-1,8,-4,0
CCNc1nc(NCC)nc(NN=Cc2cc(OC)c(OC)c(OC)c2)n1,x,x,9,x,x,x
Cc1ccc([C@@H]2[C@@H]3C(=O)N(C)C(=O)[C@@H]3[C@]3(C)C(=O)N(Cc4ccccc4)CC(=O)N23)o1,3,3,25*,-6,1,12
CCn1c(SCc2nc3ccccc3nc2C)nnc1-c1cccs1,15,-14,6,-10,-7,9
COc1cc(OC)c(OC)cc1/C=N/Nc1nc2ccccc2[nH]1,54*,-7,x,1,-2,4
O=C(Nc1nc2ccccc2n1CCN1CCCC1)c1ccc(Cl)cc1,54*,-5,-16,x,-2,12
CCCS(=O)(=O)n1nc(-c2ccc(Br)cc2)cc1N,58*,-11,5,16,-4,7
SMILES,AHR activator,APOBEC3G inh,UCH37 inh,PolyA inhibitor,APOBEC3A inh,Arrestin-AP2 inh
COC(=O)c1c(NC(=O)c2cccnc2)sc(C)c1C,71*,-5,1,-5,-4,1
Cc1cccc(NC(=O)Nc2ccncc2)c1,53*,-5,2,30,-3,-1
COc1ccc2c(c1)C(C)=CC(C)(C)N2S(=O)(=O)c1ccc(C)cc1,0,-6,23*,-17,-2,12
O=c1[nH]c(CSc2nc3ccccc3s2)nc2ccccc12,66*,-3,0,-7,2,1
O=C(/C=C/c1ccco1)NCc1ccc2c(c1)OCO2,1,-1,3,15,5,-5
O=C(CSc1nc2ccc(Cl)cc2[nH]1)c1c[nH]c2ccccc12,77*,3,1,x,0,-4
C=CCn1c(-c2ccc(C)cc2)nc2ccccc21,24,-5,2,-27,0,5
CCc1ccc(-c2cn(C3CCCCC3)c(=S)[nH]2)cc1,63*,-9,4,-2,-1,-21
CCC(=O)Nc1ccc(Cl)c(NC(=O)c2ccccc2OC)c1,51*,-1,5,-15,0,4
CCCCCCCCCS(=O)(=O)NN=Cc1cccc([N+](=O)[O-])c1,x,x,1,x,x,x
CCOc1cc(C=NNC(=O)c2cccnc2)ccc1OC(=O)c1ccco1,x,x,7,x,x,x
CCCCCCCC1CC(C(C)=NNC(N)=O)OC1=O (configuration not stated),x,x,-1,x,x,x
Cc1ccc2nc(SCC(=O)NCc3ccc(F)cc3)[nH]c2c1,47,-3,4,4,-1,18
Cc1cc(C(=O)NN=C(Cc2ccccc2)Cc2ccccc2)c(C)o1,58*,1,6,5,3,28
COc1ccc2c3n([n+]([O-])c2c1)CCN=C3c1ccc(Cl)cc1,26,-4,0,x,0,-8
O=C(NN=Cc1cn(-c2ccccc2)nc1-c1cc2ccccc2o1)c1c[nH]c2ccccc12,x,x,-6,x,x,x
Cn1c(-c2ncc(F)cc2F)cc2onc(-c3c(F)cccc3Cl)c2c1=O,50*,-7,1,x,-4,2
C=CCn1c(C(c2ccccc2)c2ccccc2)n[nH]c1=S,0,0,2,1,-2,-11
COC1=C(N)C(=O)c2nc(-c3nc(C(=O)O)c(C)c(-c4ccc(OC)c(OC)c4O)c3N)ccc2C1=O,-2,5,82*,x,9,x
C/C(CC(=O)Nc1ccc(N(C)C)cc1)=N\NC(=O)c1cnccn1,52*,-4,x,-6,-3,12
CCN1CCN(c2ccc(NC(=O)c3ccccc3F)cc2Cl)CC1,7,-6,4,5,10,-16
COc1ccc(-c2nn(-c3ccccc3)cc2C=NNC(=S)NC(C)C)cc1OC,x,x,-1,x,x,x
COc1ccc(OCC(=O)NN=Cc2cccn2-c2cccc(C(=O)O)c2)cc1,x,x,12,x,x,x
CC(=O)c1c(C)[nH]c(C(=O)Nc2cccc(C)c2C)c1C,55*,-13,0,11,-4,25
O=[N+]([O-])c1cccc(C=NN2CCN(Cc3ccccc3)CC2)c1,x,x,6,x,x,x
